Only some compounds are listed: those with a hit (about 2.5% of all), similar ones and a draw of the others.
dFosB act-1 – activators of delta FosB homodimer, primary screen, biochemical, fluorescence polarization, TAMRA-CDK5 oligo, single point; purified delta FosB; percent of positive-control signal above neutral wells; activation, % at 25 µM; 340,000 compounds, 0.99% hits; AID 493131, 2011;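 active = mean activation above about 17%, with every replicate also reaching it, limit read from the data, passing the limit was not always enough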
Target sequence (P13346 whole entry, looked up): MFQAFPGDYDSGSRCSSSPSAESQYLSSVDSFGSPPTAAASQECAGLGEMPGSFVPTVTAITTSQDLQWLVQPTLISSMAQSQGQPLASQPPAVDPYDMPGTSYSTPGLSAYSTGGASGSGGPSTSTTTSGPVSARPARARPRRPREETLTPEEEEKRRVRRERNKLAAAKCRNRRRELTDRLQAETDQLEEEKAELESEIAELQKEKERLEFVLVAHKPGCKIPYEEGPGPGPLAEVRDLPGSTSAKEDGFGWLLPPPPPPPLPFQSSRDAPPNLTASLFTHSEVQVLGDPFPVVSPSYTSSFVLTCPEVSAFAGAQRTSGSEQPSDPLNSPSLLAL
SR-BI uptake up – activators of SR-BI mediated DiI-HDL uptake, primary screen, ldlA[mSR-BI] CHO cells, DiI fluorescence. 3 h; 100 = double the neutral-control signal. activation, % at 12.5 µM. 320,000 compounds, 0.096% hits;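 active = mean replicate activation of at least 60% and every replicate at or above 60%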
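Test system: SR-BI-overexpressing, LDLR-lacking CHO cells; Also added: labelled HDL, 10 µg/mL; Measured by: bottom-read cell fluorescence after medium removal, ex 550/em 595 nm; Timing: 3 h uptake period with compound, 37 °C; Buffer or medium: F12, 0.5% BSA, 25 mM HEPES; Doses: single compound concentration, delivered by pin transfer.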
NSD2 inh – NSD2 histone methyltransferase inhibitors, primary screen, biochemical, AlphaScreen, single concentration, set 2 | NSD2 peptide methylation, 120 min | 310,000 compounds, 0.54% hits | AID 743445, 2014 | inhibition, % at 12.5 µM
Dyrk1A ADPGlo – rat Dyrk1A kinase inhibitors, primary screen, biochemical, single point, plate reader; Dual specificity tyrosine-phosphorylation-regulated kinase 1A (Rattus norvegicus), Q63470; ADP-Glo luminescence, NFATc1 peptide; inhibition, % at 12.5 µM; 310,000 compounds, 0.43% hits
SR-BI DiI inh – inhibitors of SR-BI mediated HDL lipid uptake, primary screen, ldlA[mSR-BI] cells, fluorescence, single point | inhibition, % at 12.5 µM | Scavenger receptor class B member 1 (Mus musculus), Q61009 | ldlA[mSR-BI] CHO cells, DiI-HDL uptake fluorescence, 3 h | 320,000 compounds, 0.96% hits;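 active = mean replicate inhibition of at least 70% and a set share of replicates each scoring 70 or more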
CDK5 p35 inh – inhibitors of human CDK5/p35 kinase, primary screen, biochemical, single concentration; Cyclin-dependent kinase 5 (Homo sapiens) + Cyclin-dependent kinase 5 activator 1 (Homo …; Recombinant CDK5/p35, ADP-Glo luminescence, 60 min; inhibition, % at 10 µM; 330,000 compounds, 0.01% hits;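 active = highest replicate inhibition of at least 50% and at least 75% of replicates reaching 50%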
dFosB act-2 – activators of mouse delta FosB DNA binding, confirmation, biochemical, fluorescence polarization, TAMRA-CDK5 oligo, cherry-picked samples | purified delta FosB; normalised: neutral wells 0, positive control 100 | 2,400 tested, under 10 active | AID 588690, 2011 | activation, % at 24.9 µM | shares compounds with dFosB act-1;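 active = highest replicate activation at or above 34% and every replicate reaching that threshold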;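 note: higher polarization means more probe DNA bound by delta FosB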
Each line names hits and unclear results; the compound was inactive in the other large screens (follow-up assays come after a bar, where shown). Cut-off read from the data, not from the text of the source, unless noted: active = inhibition above about 50%; inactive = the rest.

CC(=O)c1ccc(NC(=O)c2ccc(NC(=O)c3ccco3)cc2)cc1	dFosB act-1 93.3 | dFosB act-2 inactive
Cc1c(C(=O)CN2CCSCC2)c2ccccc2n1C	none (no result: NSD2 inh)
O=C(c1ccc(Cl)cc1)c1cnc(Nc2ccccc2Cl)s1	dFosB act-1 52.8 | dFosB act-2 inactive
O=C(CN1C(=O)NC2(CCc3ccccc32)C1=O)c1ccc(Br)s1 (stereo unspecified)	none
C=CCCC(=O)N1CCC(C(=O)NC2CCCc3ccccc32)CC1 (stereo unspecified)	none (no result: dFosB act-1, SR-BI uptake up, Dyrk1A ADPGlo, SR-BI DiI inh, CDK5 p35 inh)
CON/C=C(\C=Nc1ccc(C(F)(F)F)cc1)c1ncc(C(F)(F)F)cc1Cl	none
Cc1cc(C)cc(C(=O)Nc2ccc(NC(=O)Cc3ccccc3)cc2)c1	dFosB act-1 43 | dFosB act-2 inactive
O=C(COC(=O)c1cc(=O)[nH]c2ccccc12)NCc1ccccc1	none
COc1cc(-c2nc(CN3CCN(C(=O)c4ccco4)CC3)c(C)o2)ccc1F	none
COc1ccc2c(c1)[nH]c1c(=O)n(/N=C/c3ccc(OC)c(CN4CCCC4)c3)cnc12	dFosB act-1 66 (no result: NSD2 inh) | dFosB act-2 inconclusive
CCN(CC)CCNc1ccnc2cc(Cl)ccc12	none
C/C(=N/O)c1ccc2c(c1)OCCOCCOc1cc(/C(C)=N/O)ccc1OCCOCCO2	dFosB act-1 21 | dFosB act-2 inactive
C[C@@]12C(=O)Nc3ccc(Br)cc3C(=O)N1[C@H]1c3cc(Br)ccc3OC[C@@H]1[C@@H]2c1ccccc1	dFosB act-1 38 (no result: NSD2 inh) | dFosB act-2 inactive
Cc1ccc(-n2c(SCC(=O)Nc3ccc(OCc4ccccc4)cc3)nnc2-c2ccccc2)cc1	none (no result: dFosB act-1, SR-BI uptake up, Dyrk1A ADPGlo, SR-BI DiI inh, CDK5 p35 inh)
Nc1nonc1-n1nnc(C(=O)N/N=C/c2ccc(OCc3ccc(F)cc3)cc2)c1COc1ccccc1	dFosB act-1 inconclusive
NC(N)=NS(=O)(=O)c1ccc(NC(=S)NC(=O)c2sc3ccccc3c2Cl)cc1	dFosB act-1 29 | dFosB act-2 inactive
O=C(NCC1OCCc2ccccc21)c1ccc(NC(=O)c2ccc(Cl)cc2Cl)cc1 (stereo unspecified)	dFosB act-1 45 | dFosB act-2 inactive
COc1ccc(CCNC(=O)C2CCC(=O)N(C3CCCCCC3)C2)cc1 (stereo unspecified)	none
Cc1ccc(Cn2c(=O)n(CCC(=O)NCc3ccc4c(c3)OCO4)c(=O)c3ccccc32)cc1	dFosB act-1 28 | dFosB act-2 inactive
CN(C(=O)Cn1c(Cl)nc2c1c(=O)n(C)c(=O)n2C)C1CCS(=O)(=O)C1 (stereo unspecified)	none
Cc1cc(-c2ccc(C)c(S(=O)(=O)N3CCN(c4ccc([N+](=O)[O-])cc4)CC3)c2)on1	none
COc1ccc(/C=C(\C#N)C(=O)OCC(=O)NCc2ccccc2OC)cc1	dFosB act-1 30.5 | dFosB act-2 inactive
O=C(Nc1ccc(NC(=O)c2ccccc2O)cc1)Nc1ccc(F)cc1F	dFosB act-1 31.8 (no result: SR-BI uptake up, Dyrk1A ADPGlo, SR-BI DiI inh) | dFosB act-2 inactive
Cc1ccc(CCNC(=O)c2cc(-c3ccncc3)nc3ccc(S(=O)(=O)N4CCOCC4)cc23)cc1	dFosB act-1 29.6 | dFosB act-2 inactive
COc1ccc(CNC(=O)[C@H](C)NC(=O)C2CCN(S(=O)(=O)c3ccc(C)cc3)CC2)cc1	none
COc1cc(NC(=O)c2nn(C)c3c2CS(=O)(=O)c2ccccc2-3)cc(OC)c1	dFosB act-1 22.7 | dFosB act-2 inactive
O=C(COc1ccccc1)NCc1nnc(SCC(=O)Nc2nccs2)n1-c1ccccc1	none (no result: NSD2 inh)
Cc1ccc(COc2cccc(/C=N/NC(=O)c3nnn(-c4nonc4N)c3C)c2)cc1	dFosB act-1 52.6 | dFosB act-2 inactive

Screening results deposited in PubChem BioAssay by Broad Institute.
